A short description of test [1]: Her2 expression decrease, cell viability multiplex – SKBR3 breast tumor cells, AlphaScreen, ATP viability, primary screen (AID 461;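 active = Her2 level under about 52% in both replicate screens, with viability over 70% of control, limit read from the data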;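 as to Her2 level: lower value means less Her2 protein in the cells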;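 as to viability: percent of carrier control wells set as 100% viability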). As to conditions: SKBR3 Her2 protein level, 18-24 h, measured here: SKBR3 viability, ATP luminescence, at 10 µM.
Test [2] addresses Receptor tyrosine-protein kinase erbB-2 (Homo sapiens) (UniProt P04626). The test is described as above. Conditions: 18-24 h, at 10 µM, stronger effect = lower value.
Test [3] is described as follows: reduced viability of SK-BR-3 breast cancer cells – cell-based, 24 h, human, pilot screen (AID 572).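 Also: compound exposure lasted between 18 and 24 h rather than exactly 24 h; 100% = carrier-treated control wells.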 As to conditions: SK-BR-3 viability, CellTiter-Glo luminescence, at 10 µM, stronger effect = lower value. Background: Cellular ATP, detected with luciferase, serves as a proxy for viable cell number.
Test [4] can be described thus: HUVEC growth inhibition – cell-based, human, primary screen (AID 575;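 active = viability at or below 30% in both replicate assays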;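 also: 100% = median of untreated cell wells with 0.1% DMSO on each plate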). Conditions: HUVEC proliferation, CellTiter-Glo luminescence, 72 h; at 10 µM; stronger effect = lower value. The method in brief:
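material = primary HUVEC, no more than 12 passages | input = 1250 cells per well | controls = vehicle and MePR control wells | measured by = CTG luminescence | times = 72 h compound incubation | format = collagen-coated 384-well format | read-out = % viability vs DMSO wells | doses = single 10 µM dose, 0.1% DMSO, from 5x medium stock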

Test [5] is described as follows: H69AR cell proliferation blockers – human, duplicate replicates, primary screen (AID 580;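 active = viability at or under a set limit in both replicates, limit being median viability minus 3 SD, cut at about 48% in these data, passing the limit was not always enough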;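 also: 100% = mean luminescence of untreated wells and 0% = no signal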). As to conditions: H69AR lung tumor cells viability, ATP luminescence, 72 h; at 10 µM; stronger effect = lower value.
The nature of test [6]: MRP1 drug-resistance reversers in H69AR cells – cell-based, doxorubicin co-treatment, pilot screen (AID 601;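 active = viability loss from added drug above about 55%, and viability with drug at most 40%, in both replicates, limit read from the data, passing the limit was not always enough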). As to conditions: CellTiter-Glo, 72 h, at 10 µM; for differential viability (reversal): stronger effect = higher value.
A short description of test [7]: yeast transport mutant growth inhibition pilot in 384-well plates, post-Golgi transport modulator project (AID 636; in the data active = inhibition above about 31%). As to conditions: absorbance 615 nm, about 18 h, stronger effect = higher value.
A short description of test [8]: growth suppression of yeast trafficking mutant, preliminary HTS, modulators of trafficking downstream of Golgi apparatus project, 1536-format plate, OD 615 nm (AID 637; in the data active = inhibition above about 30%). Conditions: yeast transport mutant growth, absorbance 615 nm, 18 h; stronger effect = higher value.
Setting [9] is: H69AR cells + 2 uM doxorubicin, measured here: viability with 2 uM doxorubicin, stronger effect = lower value.
[10] abbreviates: H69AR cells, compound alone cytotoxicity.

Activity calls are given as the source filed them.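 The calls were made as follows, unless noted: active = viability at or below 10% of carrier control in both of two separate runs; inconclusive = viability at or below 10% in only one of the two runs; inactive = the rest.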

One may read the viability as a read-out of living cells in per cent, often relative to untreated cells. Usually inhibition stands for the drop in the measured response relative to a control, in per cent.

Receptor tyrosine-protein kinase erbB-2 (Homo sapiens), sequence (P04626 whole entry, looked up): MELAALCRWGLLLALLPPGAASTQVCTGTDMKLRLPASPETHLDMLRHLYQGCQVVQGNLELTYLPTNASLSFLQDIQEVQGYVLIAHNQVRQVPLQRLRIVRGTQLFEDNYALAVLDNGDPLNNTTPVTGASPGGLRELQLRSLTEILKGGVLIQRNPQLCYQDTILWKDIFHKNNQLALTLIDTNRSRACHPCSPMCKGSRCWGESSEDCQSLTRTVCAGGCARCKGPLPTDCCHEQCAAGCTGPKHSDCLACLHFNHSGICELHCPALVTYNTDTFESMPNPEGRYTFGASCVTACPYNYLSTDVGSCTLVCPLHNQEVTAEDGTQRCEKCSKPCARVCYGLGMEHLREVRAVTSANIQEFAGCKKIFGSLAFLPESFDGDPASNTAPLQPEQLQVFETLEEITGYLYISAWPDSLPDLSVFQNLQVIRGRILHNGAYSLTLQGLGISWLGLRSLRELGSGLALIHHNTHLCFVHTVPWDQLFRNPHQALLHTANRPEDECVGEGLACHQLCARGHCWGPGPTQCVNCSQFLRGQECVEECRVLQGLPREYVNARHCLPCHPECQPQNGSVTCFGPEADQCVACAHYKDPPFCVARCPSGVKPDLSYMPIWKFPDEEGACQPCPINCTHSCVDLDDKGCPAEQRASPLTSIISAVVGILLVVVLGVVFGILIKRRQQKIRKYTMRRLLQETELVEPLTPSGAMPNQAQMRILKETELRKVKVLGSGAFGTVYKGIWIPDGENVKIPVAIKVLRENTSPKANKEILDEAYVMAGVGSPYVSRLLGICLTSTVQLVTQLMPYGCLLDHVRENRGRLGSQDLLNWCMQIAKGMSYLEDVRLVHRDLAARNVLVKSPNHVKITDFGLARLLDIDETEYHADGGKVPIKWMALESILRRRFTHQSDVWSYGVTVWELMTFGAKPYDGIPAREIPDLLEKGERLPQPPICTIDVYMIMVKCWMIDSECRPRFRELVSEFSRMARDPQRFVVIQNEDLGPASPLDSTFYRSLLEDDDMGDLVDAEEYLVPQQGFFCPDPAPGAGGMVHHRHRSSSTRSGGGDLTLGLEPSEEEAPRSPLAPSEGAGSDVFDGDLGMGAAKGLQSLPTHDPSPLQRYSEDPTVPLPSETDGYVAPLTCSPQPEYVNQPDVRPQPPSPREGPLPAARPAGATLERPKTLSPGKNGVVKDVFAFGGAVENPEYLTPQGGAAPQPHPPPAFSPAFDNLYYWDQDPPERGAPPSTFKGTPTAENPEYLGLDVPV

As for `CC(=O)c1c(C)nn(CC(O)COc2ccc3c(c2)CCC3)c1C` (stereo not given), the viability in test [1] was 93.5%; in test [3], 93.5% (inactive); in test [4], 94.4% (inactive); in test [5], 87.4% (inactive); in test [6] (setting [9]), 83.9%; in test [6] (setting [10]) it was 87.4%. For the same molecule, the Her2 level in test [2] was 105% (inactive). The differential viability (reversal) in test [6] (H69AR cells + 2 uM doxorubicin) is 3.44% (inactive). For the same molecule, the results for the inhibition in test [7] and in test [8] were 1.33% (inactive) and -6.03% (inactive), respectively.

In the case of `Cn1nnnc1SCC(=O)N1CCN(c2cccc(Cl)c2)CC1`, the viability in test [1] is 108%; in test [3], 108% (inactive); in test [4], 97.2% (inactive); in test [5] it was 85.6% (inactive); in test [6] (setting [9]) it was 77.5%; in test [6] (setting [10]) it was 85.6%. For the same molecule, in test [2], the Her2 level was 89% (inactive). Moreover, the differential viability (reversal) in test [6] (H69AR cells + 2 uM doxorubicin) is 8.05% (inactive). The results for the inhibition in test [7] and in test [8] were -1.43% (inactive) and -1.11% (inactive), respectively.

Take `COc1ccc(-c2cc(O)cc(O)c2)cc1`: the viability was 108% in test [1]; 108% (inactive) in test [3]; 71.7% (inactive) in test [4]; 87.6% (inactive) in test [5]; 79.9% in test [6] (setting [9]); 87.6% in test [6] (setting [10]). Moreover, the Her2 level in test [2] is 89.5% (inactive). For the same molecule, the differential viability (reversal) in test [6] (H69AR cells + 2 uM doxorubicin) was 7.77% (inactive). Besides, the inhibition is -8.24% (inactive) in test [7] and 4.26% (inactive) in test [8].

In the case of `COC(=O)c1cc(NS(=O)(=O)c2ccc3c(c2)CCC(=O)N3)cc(C(=O)OC)c1`, the viability in test [1] was 112%; in test [3], 112% (inactive); in test [4], 94.2% (inactive); in test [5], 96.5% (inactive); in test [6] (setting [9]), 95%; in test [6] (setting [10]), 96.5%. Also, the Her2 level in test [2] is 86% (inactive). The differential viability (reversal) in test [6] (H69AR cells + 2 uM doxorubicin) was 1.56% (inactive). In addition, the values for the inhibition in test [7] and in test [8] were 0% (inactive) and -2.86% (inactive), respectively.

As to `N#CCCN(C(=O)Nc1ccc(Cl)cc1)c1ccccc1`, the viability was 94% in test [1]; 94% (inactive) in test [3]; 113% (inactive) in test [4]; 105% (inactive) in test [5]; 95.5% in test [6] (setting [9]); 105% in test [6] (setting [10]). Besides, in test [2], the Her2 level is 111% (inactive). Further, in test [6] (H69AR cells + 2 uM doxorubicin), the differential viability (reversal) was 9.02% (inactive). Further, the inhibition is -2% (inactive) in test [7] and 0% (inactive) in test [8].

Turning to `COc1ccc(C)cc1S(=O)(=O)N(C)CC(=O)Nc1ccc2c(c1)OCCO2`, the viability in test [1] is 92%; in test [3], 92% (inactive); in test [4], 107% (inactive); in test [5] it was 89.1% (inactive); in test [6] (setting [9]), 83.2%; in test [6] (setting [10]) it was 89.1%. The Her2 level in test [2] was 92% (inactive). Further, in test [6] (H69AR cells + 2 uM doxorubicin), the differential viability (reversal) was 5.96% (inactive). For the same molecule, the inhibition was -5.33% (inactive) in test [7] and -12.5% (inactive) in test [8].

Consider `COc1ccc(-c2nc3c(c(=O)n(C)c(=O)n3C)n2CC2CC(c3ccccc3)=NO2)cc1OC` (stereo not given), for which the viability was 85.5% in test [1]; 85.5% (inactive) in test [3]; 63.4% (inactive) in test [4]; 6.03% (active) in test [5]; 4.58% in test [6] (setting [9]); 6.03% in test [6] (setting [10]). Further, the Her2 level in test [2] is 85% (inactive). For the same molecule, the differential viability (reversal) in test [6] (H69AR cells + 2 uM doxorubicin) is 1.44% (inactive). Also, the inhibition is -6.76% (inactive) in test [7] and 2.22% (inactive) in test [8].

`CCOc1ccc(-n2c(=O)cc(N3CCN(c4ccccc4)CC3)[nH]c2=O)cc1`: the viability was 94% in test [1]; 94% (inactive) in test [3]; 96.1% (inactive) in test [4]; 103% (inactive) in test [5]; 95.6% in test [6] (setting [9]); 103% in test [6] (setting [10]). Further, the Her2 level in test [2] is 84% (inactive). Besides, in test [6] (H69AR cells + 2 uM doxorubicin), the differential viability (reversal) is 7.43% (inactive). The inhibition in test [7] is -6.13% (inactive); in test [8], 6.07% (inactive).

As for `c1ccc(-n2cnc3cc(NCc4ccccn4)ccc32)cc1`, the viability was 109% in test [1]; 109% (inactive) in test [3]; 102% (inactive) in test [4]; 86.4% (inactive) in test [5]; 84% in test [6] (setting [9]); 86.4% in test [6] (setting [10]). Also, the Her2 level in test [2] was 90.5% (inactive). Besides, in test [6] (H69AR cells + 2 uM doxorubicin), the differential viability (reversal) is 2.47% (inactive). Besides, the inhibition is -5.27% (inactive) in test [7] and 2.7% (inactive) in test [8].

As for `Cc1cc(C)n(CC2CC(=O)N(c3ccc(Cl)c(Cl)c3)C2=O)n1` (stereo not given), the viability is 112% in test [1]; 112% (inactive) in test [3]; 89.9% (inactive) in test [4]; 104% (inactive) in test [5]; 93.4% in test [6] (setting [9]); 104% in test [6] (setting [10]). Further, the Her2 level in test [2] is 96.5% (inactive). The differential viability (reversal) in test [6] (H69AR cells + 2 uM doxorubicin) was 10.4% (inactive). Further, the inhibition in test [7] is -4.79% (inactive); in test [8] it was -9.05% (inactive).

On to `COc1ccc(C2C(C#N)=C(N)OC3=C2C(=O)CC(C)C3)c(OC)c1OC` (stereo not given), for which the viability is 102% in test [1]; 102% (inactive) in test [3]; 101% (inactive) in test [4]; 100% (inactive) in test [5]; 96.6% in test [6] (setting [9]); 100% in test [6] (setting [10]). Also, the Her2 level in test [2] was 134% (inactive). For the same molecule, in test [6] (H69AR cells + 2 uM doxorubicin), the differential viability (reversal) is 3.42% (inactive). The inhibition in test [7] is 2.86% (inactive); in test [8] it was -4.83% (inactive).

For the molecule `Cn1c(=O)c2c(nc(SCc3nn[nH]n3)n2Cc2ccccc2F)n(C)c1=O`, the viability in test [1] is 97.5%; in test [3], 97.5% (inactive); in test [4], 94.4% (inactive); in test [5], 90.9% (inactive); in test [6] (setting [9]), 93.7%; in test [6] (setting [10]), 90.9%. Further, the Her2 level in test [2] is 97% (inactive). Further, the differential viability (reversal) in test [6] (H69AR cells + 2 uM doxorubicin) is -2.83% (inactive). The inhibition was -0.13% (inactive) in test [7] and 1.27% (inactive) in test [8].

In the case of `CCOCCCNC(=O)C1CCN(C(=O)Nc2ccc(Cl)cc2)CC1`, the viability in test [1] is 103%; in test [3], 103% (inactive); in test [4] it was 94.7% (inactive); in test [5], 102% (inactive); in test [6] (setting [9]) it was 90.8%; in test [6] (setting [10]) it was 102%. Also, the Her2 level in test [2] was 92.5% (inactive). Further, in test [6] (H69AR cells + 2 uM doxorubicin), the differential viability (reversal) is 10.9% (inactive). Moreover, the results for the inhibition in test [7] and in test [8] were -5% (inactive) and -1% (inactive), respectively.

`CCN(CCCNC(=O)C1CCCN(S(=O)(=O)c2cnc[nH]2)C1)c1ccccc1` (stereo not given): the viability in test [1] is 94%; in test [3], 94% (inactive); in test [4], 104% (inactive); in test [5] it was 94.8% (inactive); in test [6] (setting [9]), 88.2%; in test [6] (setting [10]), 94.8%. Besides, the Her2 level in test [2] was 93% (inactive). Besides, the differential viability (reversal) in test [6] (H69AR cells + 2 uM doxorubicin) was 6.6% (inactive). Further, the inhibition is -1.87% (inactive) in test [7] and -1.64% (inactive) in test [8].

(Values after PubChem BioAssay.)
